This note sets out measurements from paper PMC7032195 (Asian Journal of Pharmaceutical Sciences, 2018).

Like-named read-outs stand apart in the source and are kept apart here.

Series [1] in a line: Pharmacokinetics after intravenous injection in rats. The class given is in vivo, Sprague-Dawley rats. As to conditions: i.v., 10 mg/kg. An outline of the steps: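 Male Sprague-Dawley rats (~200 g), n = 3, received ethanol solutions or co-loaded mPEG-PDLA micelles i.v. at 10 mg/kg. Orbital plexus blood was drawn into heparin tubes at 0.083–12 h. Plasma was separated at 5000 rpm for 10 min and stored at −20 °C. Carbamazepine was the internal standard, with methyl tert-butyl ether extraction. UV detection was at 228 or 306 nm. Parameters are mean ± SD.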

Series [2] concerns MCF-7 cells. Briefly: MTT assay of DTX, RES and their combinations at different mass ratios. It is filed as cell-based. As to conditions: Homo sapiens. The procedure, abridged:
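MCF-7 cells seeded at 6000 cells/well 12 h before dosing, then exposed to each test compound alone (0–50.0 or 0–100.0 µg/ml) or as 1:1 combinations (2.5+2.5 to 50+50 µg/ml); DMEM vehicle control. After two days, OD read at 490 nm. Six replicate wells per condition, at least three independent repeats. Combination index calculated for 2:1, 1:1 and 1:2 mass ratios.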

[3] abbreviates: MCF7, read-out: IC50 in MCF-7 cells.

For the molecule `CC(=O)O[C@@]12CO[C@@H]1C[C@H](O)[C@@]1(C)C(=O)[C@H](O)C3=C(C)[C@@H](OC(=O)[C@H](O)[C@@H](NC(=O)OC(C)(C)C)c4ccccc4)C[C@@](O)([C@@H](OC(=O)c4ccccc4)[C@H]21)C3(C)C` [DTX, docetaxel], the “V” value in series [1] (analyte DTX) was determined as 3.79 ± 0.83 L/kg. The IC50 came out at 10.4 ± 0.43 µg/mL in series [2] (MCF7, read-out: IC50 (µg/ml) DTX) and 10.4 µg/mL in series [2] (setting [3]).

Consider `Oc1ccc(/C=C/c2cc(O)cc(O)c2)cc1` [RES, resveratrol], for which, in series [1] (analyte RES), the “V” value was determined as 3.45 ± 2.93 L/kg. Moreover, the IC50 in series [2] (MCF7, read-out: IC50 (µg/ml) RES) worked out at 23 ± 0.54 µg/mL; in series [2] (setting [3]), 23 µg/mL.
